Compound activity as filed in PubChem BioAssay.
The sample as a whole holds a higher share of hits than the screen did.
IDH1 mut inh – inhibitors of human IDH1 R132H | inhibition, % at 10 µM | IDH1 R132H reductase, diaphorase/resazurin fluorescence, 60 min | actives 0.18% (n = 70,000) | AID 624101; in the data active = inhibition above about 34%; inconclusive = no clear call, values can overlap the other calls; inactive = below about 11%
Target sequence (O75874 whole entry R132H): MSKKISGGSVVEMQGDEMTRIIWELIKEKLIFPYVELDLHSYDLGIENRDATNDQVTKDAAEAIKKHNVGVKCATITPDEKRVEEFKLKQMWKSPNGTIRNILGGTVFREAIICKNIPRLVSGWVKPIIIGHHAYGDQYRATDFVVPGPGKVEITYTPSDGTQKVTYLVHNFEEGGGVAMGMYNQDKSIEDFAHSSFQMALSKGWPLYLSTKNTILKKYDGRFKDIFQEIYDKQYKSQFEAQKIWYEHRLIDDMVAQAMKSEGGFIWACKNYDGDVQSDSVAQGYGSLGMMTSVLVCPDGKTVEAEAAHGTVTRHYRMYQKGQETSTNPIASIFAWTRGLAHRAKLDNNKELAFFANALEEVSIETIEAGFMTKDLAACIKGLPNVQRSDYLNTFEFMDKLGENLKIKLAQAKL
T cruzi growth-1 – blocks T. cruzi growth in NIH3T3 culture. actives 5.9% (n = 77,000). T. cruzi beta-gal in NIH3T3, GalScreen luminescence, 90 h. inhibition, % at 8.34 µM;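 active = mean inhibition above about 93%, with at least 55% of replicates each passing it, limit read from the data, passing the limit was not always enough; inconclusive = only one of those two conditions holds; inactive = neither condition holds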
KDM4C inh – KDM4C (human) demethylase inhibition; Q9H3R0; GST-KDM4C 2-372, H3K9me3 peptide, LANCE TR-FRET; inhibition, % at 12.5 µM; actives 0.15% (n = 96,000); AID 720574;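 active = mean replicate inhibition above about 25%, with at least 55% of replicates also reaching it, limit read from the data, passing the limit was not always enough; inconclusive = only one of those two conditions met; inactive = neither condition met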
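reagent = H3K9me3 peptide substrate, Fe(II), 2-oxoglutarate | system = GST-tagged GASC-1 (JMJD2C) catalytic fragment, aa 2-372 | amount = enzyme final amount 10 nM | read-out = Fall in 671/618 emission ratio as inhibition | medium = HEPES buffer, pH 7.5, plus ascorbate | schedule = 30 min reaction, 60 min detection, RT | measured by = LANCE TR-FRET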
T cruzi growth-2 – inhibitors of T. cruzi proliferation; AID 651739; actives 72% (n = 5,600); T. cruzi beta-gal in NIH3T3, GalScreen luminescence, 90 h; shares compounds with T cruzi growth-1; inhibition, % at 8.35 µM;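 active = mean replicate inhibition above about 95% and at least 55% of replicates individually reaching it, limit read from the data; inconclusive = only one of the two criteria is met; inactive = neither criterion is met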
T cruzi growth-3 – blocks T. cruzi growth in NIH3T3 host cells; actives 21% (n = 5,600); T. cruzi beta-gal in NIH3T3, GalScreen luminescence, 90 h; AID 651740; shares compounds with T cruzi growth-1; inhibition, % at 2.09 µM;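 active = mean inhibition above about 95%, with at least 55% of replicates also reaching it, limit read from the data; inconclusive = meets just one of the two conditions; inactive = meets neither condition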
NIH3T3 tox – kills mouse NIH/3T3 fibroblasts | shares compounds with T cruzi growth-1 | NIH/3T3 viability, CellTiter-Glo ATP luminescence, 90 h | cytotoxicity (signal decrease), % at 8.35 µM | actives 14% (n = 5,600) | AID 651742;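 active = mean signal decrease across replicates above about 35% based on untreated-well scatter, with enough replicates individually passing, limit read from the data; inconclusive = no rule stated though some were filed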
3T3 cytotox 2 – NIH/3T3 (mouse) viability loss; shares compounds with T cruzi growth-1; AID 651744; actives 56% (n = 5,600); NIH/3T3 viability, CellTiter-Glo ATP luminescence, 90 h; inhibition, % at 24.9 µM;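 active = mean loss of cell viability signal at or above a set limit, and enough replicates individually reaching it; inconclusive = meets only the mean limit or only the replicate share; inactive = meets neither condition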
Large screens that a line does not name were inactive (follow-up assays come after a bar, where shown); ! = not active in a repeat.

OC[C@H]1[C@@H](c2ccc(C#Cc3ccccc3)cc2)[C@H]2CN(Cc3cncnc3)CCCCN21	none (no result: IDH1 mut inh)
C[C@H](CO)N1C[C@H](C)[C@H](CN(C)Cc2ccccc2F)Oc2cc(C3=CCCC3)ccc2S1(=O)=O	none (no result: IDH1 mut inh)
O=S(=O)(c1cccs1)N1CCCCN2[C@@H](CO)[C@@H](c3ccc(/C=C/c4ccccc4)cc3)[C@@H]2C1	none (no result: IDH1 mut inh)
Cc1ccc(-n2ncc(C(=O)NCCN3CCOCC3)c2NC(=O)c2ccco2)cc1C	none (no result: T cruzi growth-1, KDM4C inh)
Cc1ccccc1-c1ccc([C@H]2[C@@H](CO)N3CCCCN(C(=O)NC4CCCC4)C[C@H]23)cc1	T cruzi growth-1 115 (no result: IDH1 mut inh) | T cruzi growth-2 108 | T cruzi growth-3 99 | NIH3T3 tox inactive | 3T3 cytotox 2 106
COc1cccc(NC(=O)N(C)C[C@H]2Oc3cc(C#Cc4ccccc4)ccc3S(=O)(=O)N([C@H](C)CO)C[C@H]2C)c1	T cruzi growth-1 85 (no result: IDH1 mut inh, KDM4C inh) | T cruzi growth-2 100 | T cruzi growth-3 114 | NIH3T3 tox inactive | 3T3 cytotox 2 inactive
O=C(Nc1ccccc1F)N1CCCCN2[C@H](CO)[C@@H](c3ccc(C4=CCCCC4)cc3)[C@H]2C1	T cruzi growth-1 103 (no result: IDH1 mut inh, KDM4C inh) | T cruzi growth-2 111 | T cruzi growth-3 inactive | NIH3T3 tox 39 | 3T3 cytotox 2 107
OC[C@@H]1[C@H](c2ccc(C#Cc3ccccc3)cc2)[C@H]2CN(Cc3cncnc3)CCCCN12	T cruzi growth-1 118.5 (no result: IDH1 mut inh) | T cruzi growth-2 98.3 | T cruzi growth-3 101.7 | NIH3T3 tox 37.3 | 3T3 cytotox 2 102.0
O=C(c1ccccn1)N1CC[C@H]2[C@H](CO)Nc3ccc(-c4ccc(F)cc4)cc3[C@H]21	T cruzi growth-1 inconclusive (no result: IDH1 mut inh) | T cruzi growth-2 108 | T cruzi growth-3 98 | NIH3T3 tox inactive | 3T3 cytotox 2 29
CCCC#Cc1ccc([C@H]2[C@@H](CO)N(C(=O)C3CCCCC3)[C@H]2C#N)cc1	none
CO[C@@H](CN(C)C(=O)Nc1ccc(C(F)(F)F)cc1)[C@H](C)CN(Cc1ccccc1Cl)[C@H](C)CO	none
O=C(Cn1nc(-c2cccc([N+](=O)[O-])c2)c2ccccc2c1=O)Nc1cccc(C(F)(F)F)c1	none (no result: T cruzi growth-1, KDM4C inh)
C[C@@H]1CN([C@@H](C)CO)C(=O)c2cc(NC(=O)C3CC3)ccc2O[C@@H]1CN(C)S(=O)(=O)c1cccs1	none
C[C@@H]1CN([C@H](C)CO)S(=O)(=O)c2ccc(C#Cc3ccc(F)cc3)cc2O[C@@H]1CN(C)C(=O)NC1CCCCC1	none (no result: IDH1 mut inh)
Cc1noc(C)c1NC(=O)Nc1cccc2c1O[C@@H](CN(C)Cc1ccc(Cl)c(Cl)c1)[C@@H](C)CN([C@@H](C)CO)C2=O	none
C[C@H]1CN([C@@H](C)CO)C(=O)Cc2cc(NS(=O)(=O)c3ccc(Cl)cc3)ccc2O[C@H]1CN(C)Cc1ccc(C(=O)O)cc1	none
CC(C)NC(=O)N(C)C[C@@H]1OCCCC[C@H](C)Oc2ccc(NC(=O)NC3CCCCC3)cc2C(=O)N([C@H](C)CO)C[C@@H]1C	none
CO[C@H]1CN(C)C(=O)c2ccc(NC(=O)Nc3ccc(F)cc3)cc2OC[C@H](C)NC[C@@H]1C	none (no result: IDH1 mut inh, T cruzi growth-1)
C[C@@H]1CN([C@H](C)CO)C(=O)c2cc(Br)cnc2O[C@H]1CN(C)C(=O)C1CCOCC1	none
O=C(CSc1nnc(-c2ccccc2)n1-c1ccc(F)cc1)c1ccccc1	none (no result: T cruzi growth-1, KDM4C inh)
N#C[C@H]1[C@@H](c2ccc(C#CC3(O)CCCC3)cc2)[C@H](CO)N1C(=O)C1CC1	T cruzi growth-1 100 (no result: IDH1 mut inh) | T cruzi growth-2 104 | T cruzi growth-3 inactive | NIH3T3 tox inactive | 3T3 cytotox 2 56
O=C(C[C@H]1C[C@@H]2c3cc(NC(=O)CC4CC4)ccc3O[C@@H]2[C@@H](CO)O1)NCc1ccc(Cl)cc1	none
O=S(=O)(c1cccs1)N1CCCCN2[C@@H](CO)[C@H](c3ccc(Br)cc3)[C@@H]2C1	T cruzi growth-1 103 (no result: IDH1 mut inh) | T cruzi growth-2 105 | T cruzi growth-3 inactive | NIH3T3 tox inactive | 3T3 cytotox 2 inactive
